# Measurements published in ChEMBL document CHEMBL4251571, “Design, syntheses and lipid accumulation inhibitory activities of novel resveratrol mimics” (Eur J Med Chem, 2018).
# Active and inactive are the calls of the source. No cut-off for these calls is given here.
# How the values were obtained:
# 3T3-L1 [1] = experiment: Inhibition of triglyceride accumulation in mouse 3T3L1 cells at 1 to 10 uM after 6 days by ORO staining-based microscopic method; type: functional, cell-based
# How it was run: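 Differentiating 3T3-L1 cells received compounds in DMSO with the differentiation cocktail over 6 days, with 0.1% DMSO vehicle and berberine control. On day 6, cells fixed 1 h in 10% formaldehyde/PBS at room temperature and stained 30 min with fresh Oil Red O. After water washes, they were imaged at 10× magnification under constant light settings. Undifferentiated cells served as reference.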
# 3T3-L1 [2] = experiment: Inhibition of triglyceride accumulation in mouse 3T3L1 cells at 10 uM after 3 days relative to control; type: functional; conditions: 3T3-L1, 72 h
# How it was run: (§1)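 3T3-L1 preadipocytes differentiated from 2 days post-confluence: 3 days in DMEM/10% FBS with insulin, dexamethasone, 0.5 mM IBMX and biotin, then 3 days with insulin only. Compounds in DMSO (0.1% DMSO vehicle) given on days 0 and 3. Berberine as positive control. Cells washed in ice-cold PBS and lysed; triglyceride measured with a commercial kit. Reported as TG relative to […] cells, mean ± SD of three independent experiments.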
# 3T3-L1 [3] = experiment: Inhibition of triglyceride accumulation in mouse 3T3L1 cells after 3 days; type: functional, cell-based; conditions: in the assay text read “after 6 days” for “after 3 days”; how it was run: as §1
# [4] = Cytotoxicity against HEK293T cells after 24 hrs by MTT assay; type: cell-based, HEK-293T; conditions: human
# How it was run: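 HEK293T seeded 5000/well, grown overnight, then exposed to a range of compound concentrations for 24 h with 0.5% DMSO vehicle. MTT (0.05 mg/well) added for 4 h, formazan dissolved in DMSO, absorbance read at 492 nm after 20 min shaking. Percentage computed as (A experiment − A blank)/(A control − A blank).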
# 3T3-L1 [5] = experiment: Downregulation of PPARgamma mRNA expression in mouse 3T3L1 cells at 10 uM after 3 days by RT-qPCR method; type: functional, cell-based
# 3T3-L1 [6] = experiment: Downregulation of SREBP-1c mRNA expression in mouse 3T3L1 cells at 10 uM after 3 days by RT-qPCR method; type: functional, cell-based
# How it was run: (§2)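 Compounds were added to 3T3-L1 cells during cocktail-induced differentiation. Total RNA was extracted with RNAiso plus, and 1 µg was reverse-transcribed before real-time qPCR. Mouse primers were used for AMPK, ACC, SREBP-1c and FABP4. Mean ± SD of 3 independent experiments versus vehicle.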
# 3T3-L1 [7] = experiment: Downregulation of FABP4 mRNA expression in mouse 3T3L1 cells at 10 uM after 3 days by RT-qPCR method; type: functional, cell-based; how it was run: as §2
# Mus musculus [8] = organism: Mus musculus; experiment: Induction of AMPKalpha phosphorylation in mouse 3T3L1 cells at 10 uM after 3 days by Western blotting method relative to control; type: cell-based
# How it was run: (§3)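 3T3-L1 lysates were made in NP-40/deoxycholate/SDS buffer with protease and phosphatase inhibitors, then transferred to membranes. Membranes were blocked 2 h in 5% skim milk/TBST and probed with antibodies to phospho-Thr172 and total AMPKα, phospho-Ser79 and total ACC, SIRT1, PPARγ, SREBP-1c and FABP4. Detection was by ECL, with densitometry normalized to α-tubulin. Mean ± SD of 3 independent experiments.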
# Mus musculus [9] = organism: Mus musculus; experiment: Induction of AMPKalpha phosphorylation in mouse 3T3L1 cells assessed as increase in ACC phosphorylation at 10 uM after 3 days by Western blotting method relative to control; type: cell-based; how it was run: as §3
# 3T3-L1 [10] = experiment: Effect on AMPKalpha mRNA expression in mouse 3T3L1 cells at 10 uM after 3 days by qRT-PCR method; type: functional, cell-based; how it was run: as §2
# 3T3-L1 [11] = experiment: Effect on ACC mRNA expression in mouse 3T3L1 cells at 10 uM after 3 days by qRT-PCR method; type: functional, cell-based; how it was run: as §2
# 3T3-L1 [12] = experiment: Upregulation of SIRT1 mRNA expression in mouse 3T3L1 cells at 10 uM after 3 days by qRT-PCR method; type: functional, cell-based
# 3T3-L1 [13] = experiment: Upregulation of SIRT1 protein expression in mouse 3T3L1 cells at 10 uM after 3 days by Western blotting method; type: functional, cell-based; how it was run: as §3
# 3T3-L1 [14] = experiment: Downregulation of PPARgamma protein expression in mouse 3T3L1 cells at 10 uM after 3 days by Western blotting method; type: functional, cell-based; how it was run: as §3
# 3T3-L1 [15] = experiment: Downregulation of SREBP-1c protein expression in mouse 3T3L1 cells at 10 uM after 3 days by Western blotting method; type: functional, cell-based; how it was run: as §3
# 3T3-L1 [16] = experiment: Downregulation of FABP4 protein expression in mouse 3T3L1 cells at 10 uM after 3 days by Western blotting method; type: functional, cell-based; how it was run: as §3
compound,measurement,setting,value
COc1ccc2cc3[n+](cc2c1OC)CCc1cc2c(cc1-3)OCO2,inhibition,3T3-L1 [1],Active
O=c1cc(O)cc(/C=C/C2CCCCC2)[nH]1,inhibition at 10 µM,3T3-L1 [2],78.4%
same,inhibition,3T3-L1 [3],Dose-dependent effect
same,inhibition,3T3-L1 [1],Active
same,CC50 at 24 h,[4],13.8 µM
same,Activity,3T3-L1 [5],Active
same,Activity,3T3-L1 [6],Active
same,Activity,3T3-L1 [7],Active
same,fold change (FC),Mus musculus [8],3.45
same,fold change (FC),Mus musculus [9],2.98
same,Activity,3T3-L1 [10],inactive
same,Activity,3T3-L1 [11],inactive
same,Activity,3T3-L1 [12],Active
same,Activity,3T3-L1 [13],Active
O=c1cc(O)cc(/C=C/c2ccco2)[nH]1,inhibition,3T3-L1 [3],Dose-dependent effect
O=c1cc(O)cc(/C=C/c2ccccc2)[nH]1,inhibition,3T3-L1 [3],Dose-dependent effect
Cc1ccc(/C=C/c2cc(O)cc(=O)[nH]2)o1,inhibition,3T3-L1 [3],Dose-dependent effect
same,inhibition,3T3-L1 [1],Active
same,CC50 at 24 h,[4],> 1000 µM
same,Activity,3T3-L1 [5],Active
same,Activity,3T3-L1 [6],Active
same,Activity,3T3-L1 [7],Active
same,Activity,3T3-L1 [14],Active
same,Activity,3T3-L1 [15],Active
same,Activity,3T3-L1 [16],Active
same,fold change (FC),Mus musculus [8],3.1
same,fold change (FC),Mus musculus [9],4.12
same,Activity,3T3-L1 [10],inactive
same,Activity,3T3-L1 [11],inactive
same,Activity,3T3-L1 [12],Active
same,Activity,3T3-L1 [13],Active
Oc1ccc(/C=C/c2cc(O)cc(O)c2)cc1 [RESVERATROL],inhibition,3T3-L1 [1],Active
same,CC50 at 24 h,[4],22.8 µM
O=c1cc(O)cc(/C=C/c2ccccc2Cl)[nH]1,inhibition,3T3-L1 [3],Dose-dependent effect
O=c1cc(O)cc(/C=C/c2cccs2)[nH]1,inhibition,3T3-L1 [3],Dose-dependent effect
